ChEMBL document CHEMBL2062435, “Synthesis and in vitro antibacterial activity of gemifloxacin derivatives containing a substituted benzyloxime moiety” (2012)

Columns and labels:
Type in all cases: functional
[1] = tested on: Escherichia coli; test: Antimicrobial activity against extended spectrum beta-lactamases-producing Escherichia coli 10-2 after 18-24 hrs by two-fold serial dilution method
Procedure, shortened: (§1)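 Agar-medium twofold serial dilution against Gram-positive and Gram-negative strains; MIC taken as the lowest compound concentration giving complete inhibition of bacterial growth after incubation at 35 °C for 18-24 h.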

[2] = tested on: Staphylococcus epidermidis; test: Antimicrobial activity against extended spectrum beta-lactamases-producing methicillin-sensitive Staphylococcus epidermidis 10-13 after 18-24 hrs by two-fold serial dilution method; procedure, shortened: as §1
[3] = tested on: Klebsiella pneumoniae; test: Antimicrobial activity against Klebsiella pneumoniae 10-4 after 18-24 hrs by two-fold serial dilution method; procedure, shortened: as §1
[4] = tested on: Escherichia coli; test: Antimicrobial activity against Escherichia coli 10-1 after 18-24 hrs by two-fold serial dilution method; procedure, shortened: as §1
[5] = tested on: Enterococcus faecium; test: Antimicrobial activity against Enterococcus faecium 10-9 after 18-24 hrs by two-fold serial dilution method; procedure, shortened: as §1
[6] = tested on: Klebsiella pneumoniae; test: Antimicrobial activity against extended spectrum beta-lactamases-producing Klebsiella pneumoniae 10-2 after 18-24 hrs by two-fold serial dilution method; procedure, shortened: as §1
[7] = tested on: Klebsiella pneumoniae; test: Antimicrobial activity against Klebsiella pneumoniae 10-2 after 18-24 hrs by two-fold serial dilution method; procedure, shortened: as §1
[8] = tested on: Klebsiella pneumoniae; test: Antimicrobial activity against extended spectrum beta-lactamases-producing Klebsiella pneumoniae 10-3 after 18-24 hrs by two-fold serial dilution method; procedure, shortened: as §1
[9] = tested on: Escherichia coli; test: Antimicrobial activity against Escherichia coli 10-3 after 18-24 hrs by two-fold serial dilution method; procedure, shortened: as §1
[10] = tested on: Streptococcus pneumoniae; test: Antimicrobial activity against extended spectrum beta-lactamases-producing Streptococcus pneumoniae 10-1 after 18-24 hrs by two-fold serial dilution method; procedure, shortened: as §1
[11] = tested on: Staphylococcus epidermidis; test: Antimicrobial activity against extended spectrum beta-lactamases-producing methicillin-resistant Staphylococcus epidermidis 10-10 after 18-24 hrs by two-fold serial dilution method
Procedure, shortened: (§2)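 Agar twofold serial dilution MIC against clinical isolates. MIC was taken as the lowest concentration giving complete inhibition of bacterial growth after incubation at 35 °C for 18-24 h.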

[12] = tested on: Pseudomonas aeruginosa; test: Antimicrobial activity against extended spectrum beta-lactamases-producing Pseudomonas aeruginosa 10-20 after 18-24 hrs by two-fold serial dilution method; procedure, shortened: as §1
[13] = tested on: Pseudomonas aeruginosa; test: Antimicrobial activity against Pseudomonas aeruginosa 10-12 after 18-24 hrs by two-fold serial dilution method; procedure, shortened: as §1
[14] = tested on: Staphylococcus epidermidis; test: Antimicrobial activity against extended spectrum beta-lactamases-producing methicillin-sensitive Staphylococcus epidermidis 10-11 after 18-24 hrs by two-fold serial dilution method; procedure, shortened: as §1
[15] = tested on: Staphylococcus aureus; test: Antimicrobial activity against extended spectrum beta-lactamases-producing methicillin-resistant Staphylococcus aureus 10-15 after 18-24 hrs by two-fold serial dilution method; procedure, shortened: as §2
[16] = tested on: Pseudomonas aeruginosa; test: Antimicrobial activity against extended spectrum beta-lactamases-producing Pseudomonas aeruginosa 10-9 after 18-24 hrs by two-fold serial dilution method; procedure, shortened: as §1
[17] = tested on: Staphylococcus aureus; test: Antimicrobial activity against extended spectrum beta-lactamases-producing methicillin-sensitive Staphylococcus aureus 10-13 after 18-24 hrs by two-fold serial dilution method; procedure, shortened: as §1
[18] = tested on: Pseudomonas aeruginosa; test: Antimicrobial activity against extended spectrum beta-lactamases-producing Pseudomonas aeruginosa 10-15 after 18-24 hrs by two-fold serial dilution method; procedure, shortened: as §1
[19] = tested on: Staphylococcus aureus; test: Antimicrobial activity against Staphylococcus aureus ATCC […] after 18-24 hrs by two-fold serial dilution method; procedure, shortened: as §1
[20] = tested on: Escherichia coli; test: Antimicrobial activity against Escherichia coli ATCC 25922 after 18-24 hrs by two-fold serial dilution method; procedure, shortened: as §1
[21] = tested on: Staphylococcus aureus; test: Antimicrobial activity against extended spectrum beta-lactamases-producing methicillin-sensitive Staphylococcus aureus 10-14 after 18-24 hrs by two-fold serial dilution method; procedure, shortened: as §1
[22] = tested on: Escherichia coli; test: Antimicrobial activity against extended spectrum beta-lactamases-producing Escherichia coli 10-3 after 18-24 hrs by two-fold serial dilution method; procedure, shortened: as §1
[23] = tested on: Enterococcus faecalis; test: Antimicrobial activity against Enterococcus faecalis 10-5 after 18-24 hrs by two-fold serial dilution method; procedure, shortened: as §1
[24] = tested on: Staphylococcus epidermidis; test: Antimicrobial activity against extended spectrum beta-lactamases-producing methicillin-resistant Staphylococcus epidermidis 10-13 after 18-24 hrs by two-fold serial dilution method; procedure, shortened: as §2
[25] = tested on: Pseudomonas aeruginosa; test: Antimicrobial activity against extended spectrum beta-lactamases-producing Pseudomonas aeruginosa 10-18 after 18-24 hrs by two-fold serial dilution method; procedure, shortened: as §1
[26] = tested on: Staphylococcus aureus; test: Antimicrobial activity against extended spectrum beta-lactamases-producing methicillin-resistant Staphylococcus aureus 10-11 after 18-24 hrs by two-fold serial dilution method; procedure, shortened: as §2
[27] = tested on: Escherichia coli; test: Antimicrobial activity against extended spectrum beta-lactamases-producing Escherichia coli 10-4 after 18-24 hrs by two-fold serial dilution method; procedure, shortened: as §1
[28] = tested on: Pseudomonas aeruginosa; test: Antimicrobial activity against extended spectrum beta-lactamases-producing Pseudomonas aeruginosa 10-5 after 18-24 hrs by two-fold serial dilution method; procedure, shortened: as §1
[29] = tested on: Enterococcus faecalis; test: Antimicrobial activity against Enterococcus faecalis 10-7 after 18-24 hrs by two-fold serial dilution method; procedure, shortened: as §1
[30] = tested on: Enterococcus faecium; test: Antimicrobial activity against Enterococcus faecium 10-5 after 18-24 hrs by two-fold serial dilution method; procedure, shortened: as §1
[31] = tested on: Streptococcus pneumoniae; test: Antimicrobial activity against extended spectrum beta-lactamases-producing Streptococcus pneumoniae 10-4 after 18-24 hrs by two-fold serial dilution method; procedure, shortened: as §1
[32] = tested on: Klebsiella pneumoniae; test: Antimicrobial activity against extended spectrum beta-lactamases-producing Klebsiella pneumoniae 10-1 after 18-24 hrs by two-fold serial dilution method; procedure, shortened: as §1
[33] = tested on: Staphylococcus epidermidis; test: Antimicrobial activity against extended spectrum beta-lactamases-producing methicillin-sensitive Staphylococcus epidermidis 10-15 after 18-24 hrs by two-fold serial dilution method; procedure, shortened: as §1
[34] = tested on: Escherichia coli; test: Antimicrobial activity against Escherichia coli 10-2 after 18-24 hrs by two-fold serial dilution method; procedure, shortened: as §1
[35] = tested on: Enterococcus faecalis; test: Antimicrobial activity against Enterococcus faecalis 10-6 after 18-24 hrs by two-fold serial dilution method; procedure, shortened: as §1
[36] = tested on: Klebsiella pneumoniae; test: Antimicrobial activity against Klebsiella pneumoniae 10-3 after 18-24 hrs by two-fold serial dilution method; procedure, shortened: as §1

| SMILES | MIC [1] [µg/mL] | MIC [2] [µg/mL] | MIC [3] [µg/mL] | MIC [4] [µg/mL] | MIC [5] [µg/mL] | MIC [6] [µg/mL] | MIC [7] [µg/mL] | MIC [8] [µg/mL] | MIC [9] [µg/mL] | MIC [10] [µg/mL] | MIC [11] [µg/mL] | MIC [12] [µg/mL] | MIC [13] [µg/mL] | MIC [14] [µg/mL] | MIC [15] [µg/mL] | MIC [16] [µg/mL] | MIC [17] [µg/mL] | MIC [18] [µg/mL] | MIC [19] [µg/mL] | MIC [20] [µg/mL] | further results |
| --- | --- | --- | --- | --- | --- | --- | --- | --- | --- | --- | --- | --- | --- | --- | --- | --- | --- | --- | --- | --- | --- |
| CS(=O)(=O)O.NCC1CN(c2nc3c(cc2F)c(=O)c(C(=O)O)cn3C2CC2)C/C1=N\OCc1ccc2c(c1)OCO2 (racemic) | > 128 | 1 | > 128 | 32 | 4 | > 128 | 2 | 128 | 8 | 1 | 1 | 0.25 | 0.06 | 2 | 0.5 | 4 | 0.5 | 4 | 0.06 | 0.125 | MIC [21]: 0.03 µg/mL; MIC [22]: 16 µg/mL; MIC [23]: 0.5 µg/mL; MIC [24]: 0.5 µg/mL; MIC [25]: 2 µg/mL; MIC [26]: 1 µg/mL; MIC [27]: 2 µg/mL; MIC [28]: 8 µg/mL; MIC [29]: 1 µg/mL; MIC [30]: 4 µg/mL; MIC [31]: 2 µg/mL; MIC [32]: 128 µg/mL; MIC [33]: 4 µg/mL; MIC [34]: 2 µg/mL; MIC [35]: 2 µg/mL; MIC [36]: 2 µg/mL |
| COc1cc(CO/N=C2\CN(c3nc4c(cc3F)c(=O)c(C(=O)O)cn4C3CC3)CC2CN)ccc1OCc1ccccc1.CS(=O)(=O)O (racemic) | > 128 | 2 | > 128 | > 128 | 16 | > 128 | > 128 | > 128 | > 128 | 4 | 4 | 0.06 | < 0.008 | 8 | 0.5 | 16 | 4 | 32 | < 0.008 | 2 | MIC [21]: < 0.008 µg/mL; MIC [22]: > 128 µg/mL; MIC [23]: 4 µg/mL; MIC [24]: 1 µg/mL; MIC [25]: 16 µg/mL; MIC [26]: 4 µg/mL; MIC [27]: 32 µg/mL; MIC [28]: 16 µg/mL; MIC [29]: 4 µg/mL; MIC [30]: 16 µg/mL; MIC [31]: 16 µg/mL; MIC [32]: > 128 µg/mL; MIC [33]: 8 µg/mL; MIC [34]: 16 µg/mL; MIC [35]: 8 µg/mL; MIC [36]: 32 µg/mL |
